Experimental data from publication PMC3648642 (Journal of medicinal chemistry, 2013).
One block for each compound: values may come before it.

Experiments:
TSPO [1] = molecular target: T1, TSPO (Rattus norvegicus, UniProt P16257); assay: Radioligand displacement of 3H-PK 11195 in C6 glioma cell lysate; assay type: binding; conditions: for decrease in affinity with respect to parent compound: R2 hydrogen replaced with methyl
TSPO [2] = conditions: high-affinity TSPO ligand for comparison; cited from earlier work
C6 glioma = assay type: in vivo, Wistar rats
Method in brief: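 C6 glioma-bearing Wistar rats were given the 18F-labelled test compound (radiochemical purity >99%) and imaged by 90-minute dynamic microPET. Time-activity curves were drawn for tumor, normal brain and plasma across eight representative studies. Plasma radiometabolites were analysed by radio-HPLC at 2, 12, 30, 60 and 90 min. Brains were processed post mortem for staining and immunohistochemistry.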

[3] = Radio-HPLC of radiometabolites in plasma during PET scanning; assay type: in vivo, rat; conditions: 2, 12, 30, 60, 90 min
TSPO [4] = molecular target: T1, TSPO; assay: Biodistribution and specific binding; assay type: in vivo, rats
Method in brief: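 Normal rats received an infusion of the 18F-labelled test compound (radiochemical purity >99%, specific activity >4203 Ci/mmol). Tissues were harvested 60 minutes after infusion, and their radioactivity was counted. Values are expressed as percentage of injected dose per gram of tissue (%ID/g).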

[5] = within the first 12 minutes post-administration; cited from earlier work
[6] = bolus of non-radioactive 6b (10 mg/kg) at 30 minutes, 60-minute assay

enhancement in affinity compared to 6a (DPA-714) (TSPO [1]; TSPO affinity): 36 fold
SMILES: CCc1cc(CC)n2nc(-c3ccc(OCCF)cc3)c(CC(=O)N(CC)CC)c2n1 [Compound 6b, 2-(5,7-diethyl-2-(4-(2-fluoroethoxy)phenyl)pyrazolo[1,5-a]pyrimidin-3-yl)-N,N-diethylacetamide]

decrease in affinity with respect to parent compound (TSPO [1]): approximately 10 fold
SMILES: CCN(CC)C(=O)Cc1c(-c2ccc(OC)cc2)nn2c(C)c(C)c(C)nc12 [Compound 5d]

SMILES: COc1ccccc1CN(C(C)=O)c1cnccc1Oc1ccccc1 [PBR28, N-(2-methoxybenzyl)-N-(4-phenoxypyridin-3-yl)acetamide]
Ki (TSPO [2]): 4 nM

clearance from plasma (C6 glioma; time-activity curve, 90-minute dynamic acquisition): quickly cleared from the plasma | accumulation in brain, testes, skull, and skeletal muscle (TSPO [4]; 60 minutes after infusion): Very minor accumulation | accumulation in spleen, heart, kidney, and lung (TSPO [4]; 60 minutes after infusion): elevated accumulation | uptake in liver, colon, small bowel, and stomach (TSPO [4]; 60 minutes after infusion): Moderate uptake | radioactivity in whole blood or urine (TSPO [4]; 60 minutes post-administration): very little radio-activity | activity in muscle or liver with displacement (TSPO [4]; [6]): essentially unchanged with displacement | activity in spleen, heart, kidney, and lung with displacement (TSPO [4]; [6]): reduced to background levels | activity in urine with displacement (TSPO [4]; [6]): elevated with displacement
SMILES: CCc1cc(CC)n2nc(-c3ccc(OCC[18F])cc3)c(CC(=O)N(CC)CC)c2n1 [^18F-6b, 2-(5,7-diethyl-2-(4-(2-[^18F]fluoroethoxy)phenyl)pyrazolo[1,5-a]pyrimidin-3-yl)-N,N-diethylacetamide]
tracer uptake in brain (tumor vs normal brain) (C6 glioma; dynamic PET, 90-minute acquisition): majority of tracer uptake in the brain was localized to the tumor | radioactive species detected in plasma [3]: the only radioactive species detected in plasma at all time points

SMILES: CCN(CC)C(=O)Cc1c(-c2ccc(OCC[18F])cc2)nn2c(C)cc(C)nc12 [^18F-6a, N,N-diethyl-2-(2-(4-(2-[^18F]fluoroethoxy)phenyl)-5,7-dimethylpyrazolo[1,5-a]pyrimidin-3-yl)acetamide]
metabolism in plasma [5]: up to 30%

decrease in affinity with respect to parent compound (TSPO [1]): approximately 10 fold
SMILES: CCN(CC)C(=O)Cc1c(-c2ccc(OCCF)cc2)nn2c(C)c(C)c(C)nc12 [Compound 6d]
